# TRPC6 activator: activators of mouse TRPC6 channel | AID 2550 | Q61143 | B-score at 10 µM | 310,000 compounds, 0.13% hits | HEK293-TRPC6 membrane potential dye fluorescence; stronger effect = higher value;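 active = B-score of the integrated fluorescence ratio above library mean plus 3 SD, and starting fluorescence ratio within library mean plus 5 SD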;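 note: higher score means more depolarization so channel activation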
# TRPC4 act: activators of mouse TRPC4 channel. Q9QUQ5. AID 2237. HEK293 TRPC4beta/mu-opioid, Fluo4 calcium fluorescence; stronger effect = higher value. 310,000 compounds, 0.49% hits. B-score at 10 µM;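 active = B-score above 5 SD of library B-scores, and initial fluorescence ratio not above library mean plus 5 SD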;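 note: positive B-score marks a calcium rise read as TRPC4 activation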
#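 system = HEK293 cells stably co-expressing mouse TRPC4beta and mu-opioid receptor | schedule = Fluo4 dye loading 45 min at room temperature, 110 s recording | measure = B-scored integrated calcium fluorescence ratio | signal = Fluo4 calcium-sensitive dye fluorescence, kinetic, 1 Hz baseline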
# TRPC6 inh: blocks the mouse TRPC6 cation channel. B-score at 10 µM. AID 2553. 310,000 compounds, 1.1% hits. HEK293-TRPC6, membrane potential dye, ACh-evoked depolarization; stronger effect = lower value. Q61143;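 active = B-score under library mean minus 3 SD, initial fluorescence not abnormally high, positive integrated signal ratio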;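 note: B-score derived from integrated fluorescence ratio over the kinetic read; more negative B-score means stronger inhibition of depolarization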
# TRPC4 PAM: allosterically enhances the mouse TRPC4 cation channel. Q9QUQ5. HEK293 TRPC4beta/mu-opioid, DAMGO EC20, Fluo-4 Ca2+ flux; stronger effect = higher value. B-score at 10 µM. 310,000 compounds, 0.42% hits. AID 2227;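 active = B-score of calcium response area above 5 SD of library B-scores, with initial fluorescence ratio within 5 SD of library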
# TRPC4 block: inhibitors of mouse TRPC4 channel; HEK293 TRPC4beta/mu-opioid, DAMGO-evoked Fluo4 calcium flux; stronger effect = lower value; 300,000 compounds, 0.39% hits; Q9QUQ5; B-score at 10 µM;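 active = B-score over 3 SD under the library average, no early fluorescence shift, positive overall ratio signal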
#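 System: stable TRPC4beta/mu-opioid receptor HEK293 cells; Dosing: single-point compound dosing; Measured by: Fluo4 Ca2+ flux fluorescence; Read-out basis: per-well B score of integrated baseline-normalized Fluo4 ratio.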
# Numbers stand for hits; - = inactive. Sampled rows, rich in hits. Any-hit rate of the full collection: about 2.3%.
SMILES,TRPC6 activator,TRPC4 act,TRPC6 inh,TRPC4 PAM,TRPC4 block
CN(NS(=O)(=O)c1ccccc1)c1nc2ccccc2nc1C(F)(F)F,-,-,-,-,-
COC(=O)c1c(NC(=O)C(C)(C)C)sc2c1CCN(Cc1ccccc1)C2,-,-,-,-,-
Cc1ccsc1/C=N/Nc1ccc(F)cc1F,-,-,-,-,-
Cc1ccc(-c2cc(-c3n[nH]c(=S)n3C)c3ccccc3n2)cc1,-,-,-,12,-
CC(C)NC(=O)C(=O)NCCC1CCCCN1S(=O)(=O)c1cccs1 (stereo not drawn),-,-,-,-,-
Cc1ccccc1N(CC(=O)N/N=C/c1ccc(F)cc1)C(=O)c1ccccc1,-,91,-,-,-
CCCc1ccc2oc(C(=O)NCCN3CCCC(C(N)=O)C3)c(C)c2c1 (stereo not drawn),-,-,-,13,-
CC(=O)Nc1ccc(/C=N/N2C(=O)NC(C)(c3ccc(OC(F)F)cc3)C2=O)cc1 (stereo not drawn),-,95,-,-,-
Nc1nc(Nc2cccc(C(F)(F)F)c2)nc(C(F)(F)F)n1,-,-,-6.1,-,-
CCOC(=O)C(C)c1n[nH]c(=O)c2ccccc12 (stereo not drawn),-,-,-,13,-
O=C(NN1CC(C(=O)OCc2ccc(Br)cc2)CC1=O)c1ccccc1 (stereo not drawn),-,-,-,-,-
c1ccc(CC2CCCNC2)cc1 (stereo not drawn),-,90,-,-,-
COc1ccc(NC(=S)NN2C(C)CCCC2C)cc1 (stereo not drawn),-,-,-,-,-
CS(=O)(=O)N(CC(=O)Nc1ccc2c(c1)OCO2)Cc1ccccc1,-,-,-,-,-
CN(C)S(=O)(=O)c1ccc(Cl)c(NC(=O)CN2CCCCCC2)c1,-,-,-,-,-
Cc1ccc(C)c(N2C(=O)c3ccc(C(=O)OCC(=O)c4c(N)n(C)c(=O)n(C)c4=O)cc3C2=O)c1,-,-,-,11,-
OCCCCNCc1cc(Br)ccc1OCc1ccccc1F,-,-,-,-,-7
CCn1cc(C(=O)NCCCN2CCCC(C)C2)c(=O)c2cc(S(=O)(=O)N(C)C3CCCCC3)ccc21 (stereo not drawn),-,-,-,-,-
C/C(=N/NC(=O)CN1CCN(Cc2ccccc2Cl)CC1)c1ccco1,-,-,-,-,-
Cn1c2ccccc2c(=O)c2ccc(C#CC3(N)CCCCC3)cc21,-,-,-8.61,-,-
O=C1CCCc2nc(N3CCN(C(c4ccccc4)c4ccccc4)CC3)ncc21,-,43,-,-,-
CNCCOc1ccc(Cl)c(Cl)c1,-,75,-,40,-
Cn1c(-c2ccc(F)cc2)cnc1NCc1ccc(F)cc1F,-,-,-,-,-6
Cc1ccc(-n2c(C)cc(C)c(C#N)c2=O)cc1Cl,-,45,-,-,-6
COc1ccccc1OCC(=O)Nc1ccc(Cl)cc1,-,-,-,-,-7
SMILES,TRPC6 activator,TRPC4 act,TRPC6 inh,TRPC4 PAM,TRPC4 block
COC(=O)C1=C(COc2ccccc2)NC(=O)NC1c1ccc2ccccc2c1 (stereo not drawn),-,45,-,-,-
CN(CC(=O)Nc1ccc(Cl)cc1)C(=O)CCc1ccccc1,-,-,-,-,-
COc1ccc2[nH]c3c(c2c1)CCNC3c1ccc([N+](=O)[O-])o1 (stereo not drawn),-,-,-,-,-
Fc1ccc(CN2CCCCCCC2)cc1,-,-,-,-,-
O=C(Nc1nc(-c2cccs2)cs1)c1ccc(Cl)cc1,-,-,-,-,-
Cc1cccc(N2C(=O)c3ccccc3C2=O)n1,-,-,-,-,-
CCOc1ccc(C(=O)N2CCN(Cc3ccccc3)CC2)cc1,-,-,-,-,-
CSc1nc2cc(C)nn2c(-c2ccccc2)c1C#N,-,-,-,-,-
CCOCCCn1c(=NC(=O)c2cccnc2)c(C(=O)OCC)cc2c(=O)n3ccccc3nc21,-,-,-,-,-
COC(=O)CSc1nc2cc(OC)ccc2n1C,-,-,-,-,-
CC1OC(O[C@H]2CC[C@]3(C)C4C=C[C@]56OC[C@@]7(CC[C@@H](C)[C@H](C)C75)[C@H](O)C[C@@]6(C)[C@]4(C)CC[C@H]3C2(C)C)C(OC2OC(CO)C(O)C(O)C2OC2OCC(O)C(O)C2O)C(O)C1O (stereo partly drawn),13,356,-,11,-
Cc1cccc2c1-c1sc(C(=O)NCCCN3CCCC(C)C3)cc1CO2 (stereo not drawn),-,48,-,-,-
CNCC(=O)N1CCN(c2ncc(C(F)(F)F)cc2Cl)CC1,-,189,-,-,-
COC(=O)[C@@]1(Cc2ccc(F)cc2)[C@H]2c3cc(C(=O)N(C)C)n(CCc4ccccn4)c3C[C@H]2CN1C(=O)c1ccccc1,-,143,-,-,-
COC(=O)c1sccc1NC(=O)c1ccc(C#N)cc1,-,-,-5,-,-
C=C(C)CN(CC)c1nc(N)c2c(N)nc3c(c2c1C#N)CC(=O)N3C12CC3CC(CC(C3)C1)C2,-,-,-,-,-
Brc1ccccc1CN1CCN(Cc2c[nH]c3ccccc23)CC1,-,-,-,-,-6
CNCC(O)Cn1c2c(c3ccccc31)CCCC2 (stereo not drawn),-,-,-,-,-
NC(=S)NN=C1c2cc(OCCN3CCOCC3)ccc2-c2ccc(OCCN3CCOCC3)cc21,-,-,-,-,-
Clc1ccc(OCCCN2CCCC2)cc1Cl,-,-,-,11,-
CCCCN(C)CCCNC(=O)CS(=O)Cc1nc(-c2ccc(OC)c(OC)c2)oc1C (stereo not drawn),-,-,-,-,-
CCOC(=O)c1c(NC(=O)COC(=O)Cc2c[nH]c3ccccc23)sc(C(=O)N(C)C)c1C,-,175,-,53,-
COc1cc(-c2nc3ccc4ccccc4c3c3c2CCC3)cc(OC)c1OC,-,-,-,-,-
CCOc1ccc(CCNC(=O)c2sc3nc4n(c(=O)c3c2C)CCC4)cc1,-,-,-,-,-
COCCCn1c(C)nnc1-c1cnn(-c2ccccc2)c1N,-,-,-,-,-
SMILES,TRPC6 activator,TRPC4 act,TRPC6 inh,TRPC4 PAM,TRPC4 block
CCn1c2ccccc2c2cc(NC(=O)CN3CCCC3)ccc21,-,-,-,28,-
Cc1ccc(CSc2nnc(-c3cccs3)n2C)cc1,-,-,-,-,-
COc1ccc(/C=N/Nc2cc(C)nc(-n3nc(C)cc3C)n2)cc1,-,-,-,19,-
CC(=O)c1ccc(OCCCC(=O)OCc2nnc(-c3ccc(Cl)cc3)o2)cc1,-,-,-,-,-
O=C(NCCc1c[nH]c2ccccc12)C(=O)NCC(c1ccco1)N1CCN(c2ccccc2F)CC1 (stereo not drawn),-,-,-,-,-
Cc1ccc2sc(NNC(=O)C3=COCCO3)nc2c1C,-,-,-,-,-
OC1(c2cccs2)CN(c2ccc(Cl)cc2)C2=[N+]1CCCS2 (stereo not drawn),-,-,-,-,-
